Assay outcomes as filed in PubChem BioAssay.
tolC growth inh = E. coli tolC mutant growth inhibition; E. coli BW25113 tolC mutant growth, OD615; growth inhibition, % at 10 µM (by protocol); 65,000 tested, 2.2% active; AID 573;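 active = growth inhibition at or above a cutoff equal to the mean over every tested compound plus 3 SD, cut at about 60% in these data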;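 also: growth measured after 20 h incubation at 37 °C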
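Test system – E. coli BW25113 ΔtolC::kan, tolC deletion mutant strain · Detection – OD at 615 nm · Buffer or medium – LB with kanamycin 50 µg/mL · Times – 20 h compound exposure of bacteria at 37 °C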
PostGolgi ctrl = growth of the yeast control strain, post-Golgi counter-screen. efflux-deficient yeast background strain, growth absorbance A615, 16 h. inhibition, % at 10 µM. 98,000 tested, 5% active. AID 738
PostGolgi yeast = growth inhibition of a yeast mutant, post-Golgi transport screen; 98,000 tested, 0.9% active; post-Golgi transport phenotypic cell assay; AID 739; inhibition, % at 10 µM;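 also: yeast cells grown in 1536-well plates; yeast grown about 18 h at 30C before absorbance read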
Ecoli WT expand = E. coli BW25113 growth inhibition, expanded screen. OD600 absorbance. growth inhibition, % at 100 µM. 98,000 tested, 0.15% active. AID 710;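 active = growth inhibition above about 50% at one test dose, limit read from the data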;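 also: growth measured after 20 h incubation at 37 °C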
Cav32 inh = inhibitors of human Cav3.2 T-type calcium channel. O95180. B-score at 10 µM. 100,000 tested, 4% active. Cav3.2-expressing cells, Fluo-4 calcium fluorescence FDSS; hits give low values. AID 449739;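 active = single-dose well whose peak fluorescence ratio is a statistical outlier from its plate by either plate-standardised score or position-corrected B-score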
Hits are given with their value; - = inactive; . = no result shown. Hits are enriched below; roughly 8.4% of the tested compounds scored in any of these assays. Rule as the data show it, unless noted: active = inhibition above about 30%; inactive = the rest.

SMILES	tolC growth inh	PostGolgi ctrl	PostGolgi yeast	Ecoli WT expand	Cav32 inh
COc1cc(C(=O)NC2CC3CCCC(C2)N3CC(=O)Nc2ccccc2)cc(OC)c1OC (stereo not drawn)	-	-	-	-	4.4
Cc1oc(-c2ccc(Cl)cc2)nc1CN1CCC(C(=O)NCc2ccco2)CC1	-	-	-	-	-
CC(C)OCC(O)CS(=O)Cc1ccccc1 (stereo not drawn)	.	-	-	-	-
CCc1cccc(NC(=O)Cc2cn(C)c3ccccc23)c1	.	-	-	-	-7.66
CCn1c(=NC(=O)CSC(C)=O)sc2ccccc21	-	-	-	-	-7.3
CN(C)C(CNC(=O)CSc1nnc(-c2ccco2)o1)c1ccccc1 (stereo not drawn)	-	-	-	-	.
CCN(CC)CCNC(=O)c1ccc(N2CCCCC2)c(NS(=O)(=O)c2ccc(C)cc2)c1	-	-	-	-	-
CCCCCNC(=O)Cc1cc(=O)[nH]c(=O)[nH]1	.	-	-	-	-
Cc1ccc(CC2CC(=O)N(c3ccc(Cl)cn3)C2=O)cc1 (stereo not drawn)	-	-	-	-	-
COc1ccc(N(CC(=O)N2CCCCC2)S(=O)(=O)c2ccccc2)c(OC)c1	-	-	-	-	-
CCCN(CCC)c1nc2ccccc2nc1C(C#N)C(=O)OCCOC (stereo not drawn)	80	-	-	-	.
Cc1cc(C)cc(OCC(O)CN2C(=O)NC(C)(C)C2=O)c1 (stereo not drawn)	-	-	-	-	-
Cc1occc1C(=O)Nc1ccc2ccccc2c1	-	52	-	-	-
CCOC(=O)CN1C(=O)C(O)(CC(=O)c2cccc(OC)c2)c2ccccc21 (stereo not drawn)	-	-	-	-	-
CCc1nnc(NC(=O)Cn2nnc(-c3ccccc3F)n2)s1	-	-	-	-	-
O=C(CCNS(=O)(=O)c1cccc2nonc12)NC1CCCc2ccccc21 (stereo not drawn)	-	32	-	-	.
Cc1ccc(-c2noc(CCC(=O)NCCc3ccccc3Cl)n2)cc1	-	-	-	-	-
N#CC(c1nc2ccccc2nc1N1CCCC1)S(=O)(=O)c1ccccc1 (stereo not drawn)	-	31	-	-	-
COc1ccccc1C(=O)Nc1ccc(C(=O)N2CCCC2)cc1	.	-	-	-	-
C=CCNC(=O)c1ccc2nc(-c3ccccc3)c(-c3ccccc3)nc2c1	.	36	-	-	-
COC(=O)c1ccc(CNC(=O)COc2ccccc2Br)o1	-	-	-	-	-
COC(=O)c1nn(-c2ccccc2)nc1-c1nn(-c2ccccc2)nc1C(=O)OC	.	77	36	-	-
CCCCOCCCNc1ncnc2c1[nH]c1ccccc12	.	-	-	-	-4.68
CCOC(=O)O[C@]1(C(=O)OCCl)CC[C@H]2[C@@H]3CCC4=CC(=O)C=C[C@]4(C)[C@H]3[C@@H](O)C[C@@]21C	.	.	.	.	-
COc1ccc(OC2C(=O)N(Cc3ccc(F)cc3)C2c2ccc(OC)c(OC)c2)cc1 (stereo not drawn)	.	40	-	-	-
SMILES	tolC growth inh	PostGolgi ctrl	PostGolgi yeast	Ecoli WT expand	Cav32 inh
Cc1cc(S(=O)(=O)NCCc2ccccc2)c(C)s1	-	-	-	-	-
O=C(O)CSc1nc2ccccc2[nH]1	.	-	-	-	-
COc1ccc(C(=O)NCc2ccccc2)cc1S(=O)(=O)N1CCCc2ccccc21	.	-	-	-	-5.3
Cc1ccc(CNC(=O)c2sccc2-n2cccc2)cc1	-	30	-	-	-
COc1ccc(-c2cc(C(F)(F)F)nc(NC3CCCC3)n2)cc1OC	-	34	-	-	-
CCc1nc2ccc(F)cc2c(C(=O)NC2CCCCC2C)c1C (stereo not drawn)	.	-	-	-	-
CCOC(=O)N1CCC(NC(=O)c2ccc(CS(=O)(=O)c3ccc(OC)cc3)o2)CC1	-	-	-	-	-
O=C(CN1CCN(c2ccccn2)CC1)Nc1ccc(Cl)c(C(F)(F)F)c1	-	-	-	-	-
Cc1nn(Cc2cccc(C(=O)Nc3ccn(Cc4ccccc4F)n3)c2)c(C)c1[N+](=O)[O-]	.	-	-	-	-4.3
Cn1c(=O)n(Cc2ccc(F)cc2)c(=O)c2c1nc1n2CCCN1C1CCCCC1	-	-	-	-	-4.9
COc1ccc(SCC(=O)c2cc(C)c(OC(=S)N(C)C)c(C)c2)cc1	.	-	-	-	-4.5
COc1ccc2nc(SCC(=O)N(C)C3CCCCC3)c(C#N)cc2c1	63	-	-	-	-
CC(C)C(C)NC(=O)CSc1nc2scc(-c3ccco3)c2c(=O)n1-c1ccccc1 (stereo not drawn)	.	-	-	-	-5.4
CC1C(=O)C(C)C(c2ccc3c(c2)OCO3)NC1c1ccc2c(c1)OCO2 (stereo not drawn)	-	35	-	-	-
Cc1ccc(C(=O)O/N=C/c2c(N3CCOCC3)n(C)c3ccccc23)cc1	.	32	-	-	-
O=C(c1cc(-c2ccccc2)nc2ccccc12)N1CCOCC1	-	-	-	-	-
N#Cc1c(/N=C/c2ccco2)oc(-c2ccccc2)c1-c1ccccc1	77	-	-	-	.
CCC(=O)c1ccc(O)c(OC)c1	.	.	.	.	-
Cc1ccc(N2C(=O)C(CC(=O)Nc3cccc(F)c3)N(C3CC3)C2=O)cc1 (stereo not drawn)	.	.	.	.	-
Cc1ccc(S(=O)(=O)N(Cc2ccc(F)cc2)Cc2ccco2)cc1	66	-	-	-	.
O=C(NCCN1CCN(Cc2ccccc2Cl)CC1)Nc1ccccc1	.	-	-	-	-
Cc1nnc(NC(=O)CSc2ncnc3c2cnn3-c2ccccc2C)s1	.	-	-	-	-
O=c1c2c3nc4ccccc4nc3n(Cc3ccccc3)c2ncn1Cc1ccco1	-	-	-	-	-
CCOC(=O)c1cc2sccc2n1CCCN1C(=O)c2ccccc2C1=O	-	32	-	-	-
Cc1ccc(NC(=O)CSc2nccn2Cc2ccccc2)cc1C	.	-	-	-	-8
SMILES	tolC growth inh	PostGolgi ctrl	PostGolgi yeast	Ecoli WT expand	Cav32 inh
CNC(=S)Nc1ccc(Nc2ccccc2)cc1	.	-	-	-	-
CC(C)CCNC(=O)C(c1ccco1)N(Cc1cccs1)C(=O)Cn1nnc2ccccc21 (stereo not drawn)	-	-	-	-	-4.7
CN(C)CCNC(=O)CN1C(=O)COc2ccc(C(C)(C)C)cc21	.	-	-	-	-
CSc1nnc(-c2sccc2OCc2ccccc2)n1C	.	-	-	-	-
Cc1ccc(C2Oc3ccccc3C3=C2C(c2cccs2)n2ncnc2N3)cc1 (stereo not drawn)	.	39	-	-	-4.6
COC(=O)c1ccc(N2CCCCC2)c(NS(=O)(=O)c2ccc(C)cc2)c1	.	30	-	-	-3.7
COc1cc(/C=C/C(=O)CC(=O)/C=C/c2ccc(O)c(OC)c2)ccc1O	-	.	.	.	-4.2
CCO[C@H]1OC(C(=O)N2CCN(Cc3ccc4c(c3)OCO4)CC2)=C[C@@H](c2ccc(Br)cc2)[C@@H]1CCCO	.	.	.	.	-
Cc1cccc(S(=O)(=O)C(C#N)c2nc3ccccc3nc2N2CCCC2)c1 (stereo not drawn)	-	-	-	-	-
COc1ccc(Cl)cc1C(=O)CSc1nnnn1C1CCCC1	-	35	-	-	-
CCCOc1ccc(C2/C(=C(\O)c3c(C)[nH]c(C(=O)OC)c3C)C(=O)C(=O)N2CCN(C)C)cc1 (stereo not drawn)	-	31.5	-	-	-
